Experimental data: ChEMBL document CHEMBL1158572, “Dolabellane-type diterpenoids with antiprotozoan activity from a southwestern Caribbean gorgonian octocoral of the genus Eunicea” (J Nat Prod, 2010)
The source made the active and inactive calls. No cut-off for these calls is given here.

System: NCI-H460
Assay: Antiproliferative activity against human NCI-H460 cells after 48 hrs by SRB assay
Type: functional, cell-based
How it was run: (§1)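 NCI one-dose primary prescreen in a three-line panel (MCF-7 breast, NCI-H460 non-small cell lung, SF-268 CNS). Cytotoxicity was judged against untreated control cells. Antiproliferative activity in this prescreen is required before testing in the 60-cell-line panel.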

Row | Compound | Activity
1 | CC(C)=C1C(=O)C[C@@]2(C)C/C=C(\C)CC/C=C(\C)CC[C@H]12 [DOLABELLANE] | inactive
2 | CC(C)=C1C(=O)C[C@@]2(C)C/C=C(\C)CC[C@@H]3O[C@@]3(C)CC[C@H]12 | inactive
3 | CC(C)=C1C(=O)C[C@@]2(C)C/C=C(\C)CCC(=O)[C@H](C)CC[C@H]12 | inactive
4 | CC(C)=C1C(=O)C[C@@]2(C)C[C@H]3O[C@]3(C)CC[C@@H]3O[C@@]3(C)CC[C@H]12 | inactive

System: Hepatitis B virus
Assay: Antiviral activity against HBV in human HepG2(2.2.15) cells at 30 mM
Type: functional, organism-based

Row | Compound | Activity
5 | CC(C)=C1C(=O)C[C@@]2(C)C/C=C(\C)CC/C=C(\C)CC[C@H]12 [DOLABELLANE] | inactive
6 | CC(C)=C1C(=O)C[C@@]2(C)C/C=C(\C)CC[C@@H](OO)/C(C)=C/C[C@H]12 (relative stereo) | inactive
7 | CC(C)=C1C(=O)C[C@@]2(C)C/C=C(\C)CCC(=O)[C@H](C)CC[C@H]12 | inactive
8 | C/C1=C/C[C@]2(C)C(=O)C=C(C(C)C)[C@H]2C/C=C(\C)[C@H](OO)CC1 (relative stereo) | inactive
9 | C/C1=C\C[C@]2(C)CC=C(C(C)(C)O)[C@H]2CC/C(C)=C/CC1 [PALOMINOL] | inactive

System: SF-268
Assay: Antiproliferative activity against human SF268 cells after 48 hrs by SRB assay
Type: functional, cell-based
How it was run: as §1

Row | Compound | Activity
10 | CC(C)=C1C(=O)C[C@@]2(C)C/C=C(\C)CCC(=O)[C@H](C)CC[C@H]12 | inactive
11 | CC(C)=C1C(=O)C[C@@]2(C)C[C@H]3O[C@]3(C)CC[C@@H]3O[C@@]3(C)CC[C@H]12 | inactive

System: Mycobacterium tuberculosis
Assay: Antimycobacterial activity against Mycobacterium tuberculosis at 6.25 ug/ml by Alamar blue assay
Type: functional
How it was run: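 Single-concentration screen at 6.25 µg/mL against *M. tuberculosis* growth, read out as percent inhibition.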

Row | Compound | inhibition at 6.25 µg/mL
12 | CC(C)=C1C(=O)C[C@@]2(C)C/C=C(\C)CC/C=C(\C)CC[C@H]12 [DOLABELLANE] | ≤ 50%
13 | CC(C)=C1C(=O)C[C@@]2(C)C/C=C(\C)CC[C@@H](OO)/C(C)=C/C[C@H]12 (relative stereo) | ≤ 50%
14 | C=C1CC[C@@H](O)[C@]2(C)CC[C@@H]3C(=C(C)C)C(=O)C[C@@]3(C)C[C@@H]12 | ≤ 50%
15 | C/C1=C/C[C@]2(C)C(=O)C=C(C(C)C)[C@H]2CC[C@@]2(C)O[C@@H]2CC1 | ≤ 50%
16 | CC(C)=C1C(=O)C[C@@]2(C)C/C=C(\C)CC[C@@H]3O[C@@]3(C)CC[C@H]12 | ≤ 50%
17 | CC(C)=C1C(=O)C[C@@]2(C)C/C=C(\C)CCC(=O)[C@H](C)CC[C@H]12 | ≤ 50%
18 | C=C1CC/C=C(\C)CC[C@@H]2C(=C(C)C)C(=O)C[C@@]2(C)C[C@@H]1OC(C)=O (relative stereo) | ≤ 50%
19 | CC1=CC[C@@H](O)[C@]2(C)CC[C@@H]3C(=C(C)C)C(=O)C[C@@]3(C)C[C@@H]12 | ≤ 50%
20 | C/C1=C/C[C@]2(C)C(=O)C=C(C(C)C)[C@H]2C/C=C(\C)[C@H](OO)CC1 (relative stereo) | ≤ 50%
21 | C/C1=C\C[C@]2(C)CC=C(C(C)(C)O)[C@H]2CC/C(C)=C/CC1 [PALOMINOL] | ≤ 50%

System: Plasmodium falciparum
Assay: Antimalarial activity against chloroquine-resistant Plasmodium falciparum W2
Type: functional, organism-based

Row | Compound | IC50
22 | C/C1=C\C[C@]2(C)C(=O)C=C(C(C)C)[C@H]2CC[C@]2(C)O[C@H]2CC1 | 43 µM
23 | CC(=O)O[C@H]1C/C(C)=C/C[C@]2(C)CC(=O)C(=C(C)C)[C@H]2CC[C@]2(C)O[C@@H]12 | 33.3 µM
24 | CC(C)=C1C(=O)C[C@@]2(C)C/C=C(\C)CC/C=C(\C)CC[C@H]12 [DOLABELLANE] | 45.5 µM
25 | CC(C)=C1C(=O)C[C@@]2(C)C/C=C(\C)CC[C@@H](OO)/C(C)=C/C[C@H]12 (relative stereo) | 36.4 µM
26 | C/C1=C/C[C@]2(C)CC(=O)C(C(C)C)[C@H]2C/C=C(\C)[C@H](OO)CC1 (relative stereo) | 40.9 µM
27 | C/C1=C/C[C@]2(C)C(=O)C=C(C(C)C)[C@H]2CC[C@@]2(C)O[C@@H]2CC1 | ≥ 100 µM
28 | C=C1CC/C=C(\C)CC[C@@H]2C(=C(C)C)C(=O)C[C@@]2(C)C[C@@H]1O | 36.4 µM
29 | CC(C)=C1C(=O)C[C@@]2(C)C/C=C(\C)CC[C@@H]3O[C@@]3(C)CC[C@H]12 | 23.2 µM
30 | CC(C)=C1C(=O)C[C@@]2(C)C/C=C(\C)CCC(=O)[C@H](C)CC[C@H]12 | 13.2 µM
31 | C=C1CC/C=C(\C)CC[C@@H]2C(=C(C)C)C(=O)C[C@@]2(C)C[C@@H]1OC(C)=O (relative stereo) | 20.3 µM
32 | CC(=O)OC/C1=C\C[C@]2(C)CC(=O)C(=C(C)C)[C@H]2CC[C@]2(C)O[C@H]2CC1 | 30.6 µM
33 | CC1=CC[C@@H](O)[C@]2(C)CC[C@@H]3C(=C(C)C)C(=O)C[C@@]3(C)C[C@@H]12 | 59.6 µM
34 | C=C1CC[C@@H]2O[C@@]2(C)CC[C@@H]2C(=C(C)C)C(=O)C[C@@]2(C)C[C@@H]1OC(C)=O | 36.1 µM
35 | C/C1=C/C[C@]2(C)C(=O)C=C(C(C)C)[C@H]2C/C=C(\C)[C@H](OO)CC1 (relative stereo) | 9.4 µM
36 | CC(C)=C1C(=O)C[C@@]2(C)C[C@H]3O[C@]3(C)CC[C@@H]3O[C@@]3(C)CC[C@H]12 | 37.7 µM
37 | C/C1=C\C[C@]2(C)CC=C(C(C)(C)O)[C@H]2CC/C(C)=C/CC1 [PALOMINOL] | 31.2 µM
38 | C=C1CCC(=O)[C@@H](C)CC[C@@H]2C(=C(C)C)C(=O)C[C@@]2(C)C[C@@H]1OC(C)=O | 50 µM

System: MCF7
Assay: Antiproliferative activity against human MCF7 cells after 48 hrs by SRB assay
Type: functional, cell-based
How it was run: as §1

Row | Compound | Activity
39 | CC(C)=C1C(=O)C[C@@]2(C)C/C=C(\C)CC/C=C(\C)CC[C@H]12 [DOLABELLANE] | inactive
40 | CC(C)=C1C(=O)C[C@@]2(C)C/C=C(\C)CC[C@@H]3O[C@@]3(C)CC[C@H]12 | inactive
41 | CC(C)=C1C(=O)C[C@@]2(C)C/C=C(\C)CCC(=O)[C@H](C)CC[C@H]12 | inactive
42 | CC(C)=C1C(=O)C[C@@]2(C)C[C@H]3O[C@]3(C)CC[C@@H]3O[C@@]3(C)CC[C@H]12 | inactive
